ChEMBL document CHEMBL4414626, “Structure-Guided Enhancement of Selectivity of Chemical Probe Inhibitors Targeting Bacterial Seryl-tRNA Synthetase” (J Med Chem, 2019)
Activity calls are given as the source filed them. The calls are words filed in the database; no cut-off is given here.

Tests used:
Serine--tRNA ligase [1] = target: Serine--tRNA ligase (Staphylococcus aureus (strain NCTC 8325 / PS 47), UniProt P95689); test: Inhibition of C-terminal His10-tagged Staphylococcus aureus seg50 SerRS expressed in Lemo21(DE3) using Ap4A as substrate in presence of serine by leuconostoc mesenteroides hexokinase/glucose 6-Phosphate dehydrogenase coupled UV-visible spectrophotometry
Summary of the method: (§1)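 Continuous coupled spectrophotometric assay of the adenylate formation step with thrombin-cleaved, gel-filtered SerRS. Buffer is 50 mM HEPES pH 7.6 with 10 mM MgCl2, 50 mM KCl, 1 mM DTT and 10% DMSO. It also holds 10 mM glucose, 0.5 mM NADP+, yeast hexokinase and L. mesenteroides G6PDH. IC50 by non-linear regression.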

Serine--tRNA ligase [2] = target: T1, Serine--tRNA ligase (Escherichia coli (strain K12), UniProt P0A8L1); test: Inhibition of C-terminal His10-tagged Escherichia coli B ER2560 SerRS expressed in Lemo21(DE3) using Ap4A as substrate in presence of serine by leuconostoc mesenteroides hexokinase/glucose 6-Phosphate dehydrogenase coupled UV-visible spectrophotometry; summary of the method: as §1
T1 sequence (P0A8L1 whole entry): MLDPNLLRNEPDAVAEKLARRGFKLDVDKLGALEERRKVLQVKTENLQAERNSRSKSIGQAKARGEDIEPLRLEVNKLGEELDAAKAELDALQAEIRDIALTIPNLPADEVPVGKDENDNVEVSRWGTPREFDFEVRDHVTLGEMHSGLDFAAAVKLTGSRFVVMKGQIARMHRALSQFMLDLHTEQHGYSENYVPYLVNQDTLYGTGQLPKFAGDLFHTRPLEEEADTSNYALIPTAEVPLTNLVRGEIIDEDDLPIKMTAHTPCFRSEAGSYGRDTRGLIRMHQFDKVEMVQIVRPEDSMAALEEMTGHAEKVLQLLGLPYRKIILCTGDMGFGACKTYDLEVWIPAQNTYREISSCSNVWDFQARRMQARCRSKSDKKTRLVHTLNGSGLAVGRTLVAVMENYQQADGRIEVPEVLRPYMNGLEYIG

[3] = target: Serine--tRNA ligase (Escherichia coli (strain K12)) (UniProt P0A8L1); test: Binding affinity to C-terminal His10-tagged Escherichia coli B ER2560 SerRS expressed in Lemo21(DE3) SerRS assessed as binding stoichiometry at 2:1 ratio of compound to protein by isothermal titration calorimetry
Serine--tRNA ligase (Escherichia coli (strain K12)), sequence (P0A8L1 whole entry, looked up): as the sequence (P0A8L1 whole entry) above
Summary of the method: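 E. coli SerRS was purified by gel filtration and dialysed overnight at 4 °C into 20 mM Tris-HCl pH 7.5, 200 mM NaCl. Ligands were made up in the same buffer and all solutions degassed. ITC ran at 25 °C: 7 µM protein in the cell was titrated with 140 µM ligand by 2 µl then 26 × 10 µl injections (20 s each, 120 s apart). Stoichiometry N came from iterative isotherm fitting; runs were in triplicate.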

[4] = Solubility of the compound in HEPES buffer in presence of human N-terminal polyHis-tagged SerRS expressed in Escherichia coli BL21 (DE3) at 1000 uM; type: physicochemical
Escherichia coli = test: Antibacterial activity against Escherichia coli ATCC 25922 assessed as reduction in bacterial growth incubated for 18 to 20 hrs by broth microdilution assay; type: functional
Serine--tRNA ligase [5] = target: T1, Serine--tRNA ligase; test: Binding affinity to C-terminal His10-tagged Escherichia coli B ER2560 SerRS expressed in Lemo21(DE3) SerRS assessed as dissociation constant by isothermal titration calorimetry
Serine--tRNA ligase [6] = target: T1, Serine--tRNA ligase; test: Binding affinity to C-terminal His10-tagged Escherichia coli B ER2560 SerRS expressed in Lemo21(DE3) SerRS assessed as affinity constant for second binding site by isothermal titration calorimetry
Serine--tRNA ligase [7] = target: T1, Serine--tRNA ligase; test: Binding affinity to C-terminal His10-tagged Escherichia coli B ER2560 SerRS expressed in Lemo21(DE3) SerRS assessed as affinity constant for first binding site by isothermal titration calorimetry
Staphylococcus aureus = test: Antibacterial activity against Staphylococcus aureus ATCC 25923 assessed as reduction in bacterial growth incubated for 18 to 20 hrs by broth microdilution assay; type: functional
[8] = Selectivity index, ratio of IC50 for human N-terminal polyHis-tagged SerRS expressed in Escherichia coli BL21 (DE3) to IC50 for C-terminal His10-tagged Escherichia coli B ER2560 SerRS expressed in Lemo21(DE3)
[9] = Selectivity index, ratio of IC50 for human N-terminal polyHis-tagged SerRS expressed in Escherichia coli BL21 (DE3) to IC50 for C-terminal His10-tagged Staphylococcus aureus seg50 SerRS expressed in Lemo21(DE3)

Compound | MIC (Escherichia coli) [µg/mL] | MIC (Staphylococcus aureus) [µg/mL] | further results
CC1(C)O[C@@H]2[C@H](O1)[C@@H](CO)O[C@H]2n1cnc2c(N)nc(I)nc21 | – | – | IC50 (Serine--tRNA ligase [1]): 231000 nM; IC50 (Serine--tRNA ligase [2]): 285000 nM
Nc1nc(-c2cccnc2)nc2c1ncn2[C@@H]1O[C@H](COS(=O)(=O)NC(=O)[C@@H](N)CO)[C@@H](O)[C@H]1O | > 256 | > 256 | Activity [3]: Active; solubility [4]: Insoluble; Kd (Serine--tRNA ligase [5]): 290 to 1920 nM; Kd (Serine--tRNA ligase [6]): 1920 nM; Kd (Serine--tRNA ligase [7]): 290 nM
Nc1nc(I)nc2c1ncn2[C@@H]1O[C@H](COS(=O)(=O)NC(=O)[C@@H](N)CO)[C@@H](O)[C@H]1O | > 256 | > 256 | –
Nc1nc(-c2ccco2)nc2c1ncn2[C@@H]1O[C@H](COS(=O)(=O)NC(=O)[C@@H](N)CO)[C@@H](O)[C@H]1O | > 256 | > 256 | –
Nc1ncnc2c1ncn2[C@@H]1O[C@H](COS(=O)(=O)NC(=O)[C@@H](N)CO)[C@@H](O)[C@H]1O | > 256 | > 256 | Activity [3]: Active; Ratio IC50 [8]: 10; Kd (Serine--tRNA ligase [5]): 1.27 nM; Ratio IC50 [9]: 10

Further lines, with some results ahead:

MIC (Escherichia coli) [µg/mL] | MIC (Staphylococcus aureus) [µg/mL] | Compound | further results
> 256 | > 256 | Nc1nc(Cl)nc2c1ncn2[C@@H]1O[C@H](COS(=O)(=O)NC(=O)[C@@H](N)CO)[C@@H](O)[C@H]1O | –
> 256 | > 256 | Nc1nc(-c2ccccc2)nc2c1ncn2[C@@H]1O[C@H](COS(=O)(=O)NC(=O)[C@@H](N)CO)[C@@H](O)[C@H]1O | –
> 256 | > 256 | C/C=C/c1nc(N)c2ncn([C@@H]3O[C@H](COS(=O)(=O)NC(=O)[C@@H](N)CO)[C@@H](O)[C@H]3O)c2n1 | –
> 256 | > 256 | Nc1nc(-c2ccsc2)nc2c1ncn2[C@@H]1O[C@H](COS(=O)(=O)NC(=O)[C@@H](N)CO)[C@@H](O)[C@H]1O | solubility [4]: Insoluble
